Active and inactive are the calls of the source. No cut-off for these calls is given here.
Key:
HL-60 [1] = experiment: Induction of cell death in human HL60 cells assessed as late apoptotic cells at 2 uM after 24 hrs by FDA/PI staining based flow cytometer (reference value: 0.01%); format: functional
HL-60 [2] = experiment: Induction of cell death in human HL60 cells assessed as late apoptotic cells at 4 uM after 24 hrs by FDA/PI staining based flow cytometer (reference value: 0.01%); format: functional
HL-60 [3] = experiment: Cytotoxicity against human HL60 cells after 72 hrs using trypan blue exclusion staining by DCC method; format: functional, cell-based; settings: HL-60, 72 h
In short: (§1)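 For trypan blue dye-exclusion direct cell counting, HL-60 cells were seeded at 1 × 10⁵ cells/mL. Compound at 0–10 µM, or 1% DMSO control, was added after 24 h. Viable counts were taken after 24, 48 and 72 h. IC50 (50% inhibition of viability) came from growth curves, as mean ± S.D., n = 3.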

HL-60 [4] = experiment: Induction of cell death in human HL60 cells assessed as necrotic cells at 4 uM after 24 hrs by FDA/PI staining based flow cytometer (reference value: 5.87%); format: functional
HL-60 [5] = experiment: Induction of cell death in human HL60 cells assessed as early apoptotic cells at 4 uM after 24 hrs by FDA/PI staining based flow cytometer (reference value: 3.96%); format: functional
HL-60 [6] = experiment: Induction of cell death in human HL60 cells assessed as viable cells at 4 uM after 24 hrs by FDA/PI staining based flow cytometer (reference value: 90.16%); format: functional; settings: HL-60, 24 h, read-out: Activity
HL-60 [7] = experiment: Induction of cell death in human HL60 cells assessed as necrotic cells at 2 uM after 24 hrs by FDA/PI staining based flow cytometer (reference value: 5.87%); format: functional
HL-60 [8] = experiment: Induction of cell death in human HL60 cells assessed as early apoptotic cells at 2 uM after 24 hrs by FDA/PI staining based flow cytometer (reference value: 3.96%); format: functional
HL-60 [9] = experiment: Induction of cell death in human HL60 cells assessed as viable cells at 2 uM after 24 hrs by FDA/PI staining based flow cytometer (reference value: 90.16%); format: functional; settings: HL-60, 24 h, read-out: Activity
HL-60 [10] = experiment: Induction of necrosis in human HL60 cells assessed as cell shrinking at 2.5 uM after 24 hrs by propidium iodide staining based fluorescence microscopy; format: functional
HL-60 [11] = experiment: Cell cycle arrest in human HL60 cells assessed as accumulation at sub G0 phase at 1 uM after 48 hrs by propidium iodide staining based flow cytometry (reference value: 1.93%); format: functional
HL-60 [12] = experiment: Cell cycle arrest in human HL60 cells assessed as accumulation at sub G0 phase at 0.5 uM after 48 hrs by propidium iodide staining based flow cytometry (reference value: 1.93%); format: functional
HL-60 [13] = experiment: Cell cycle arrest in human HL60 cells assessed as accumulation at S phase at 1 uM after 48 hrs by propidium iodide staining based flow cytometry (reference value: 38.96%); format: functional
HL-60 [14] = experiment: Cell cycle arrest in human HL60 cells assessed as accumulation at S phase at 0.5 uM after 48 hrs by propidium iodide staining based flow cytometry (reference value: 38.96%); format: functional
HL-60 [15] = experiment: Cell cycle arrest in human HL60 cells assessed as accumulation at G2 phase at 1 uM after 48 hrs by propidium iodide staining based flow cytometry (reference value: 12.90%); format: functional
HL-60 [16] = experiment: Cell cycle arrest in human HL60 cells assessed as accumulation at G2 phase at 0.5 uM after 48 hrs by propidium iodide staining based flow cytometry (reference value: 12.90%); format: functional
HL-60 [17] = experiment: Cell cycle arrest in human HL60 cells assessed as accumulation at G1 phase at 1 uM after 48 hrs by propidium iodide staining based flow cytometry (reference value: 48.14%); format: functional
HL-60 [18] = experiment: Cell cycle arrest in human HL60 cells assessed as accumulation at G1 phase at 0.5 uM after 48 hrs by propidium iodide staining based flow cytometry (reference value: 48.14%); format: functional
HL-60 [19] = experiment: Induction of oxidative stress in BSO pretreated human HL60 cells assessed as superoxide production at 5 uM treated 6 hrs after BSO addition measured after 1 hr by DHE dye fluorescence microscopy; format: functional, cell-based
In short: (§2)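 HL-60 cells (4 × 10⁵) were cultured 24 h at 37 °C, then given 5 µM for 1 h, with or without 6 h pretreatment with 10 µM L-buthionine-sulfoximine. Dihydroethidium (20 µM) was then added for 20 min at 37 °C. Cells were washed in PBS and superoxide was viewed by fluorescence microscopy. Menadione served as positive control.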

HL-60 [20] = experiment: Induction of oxidative stress in human HL60 cells assessed as superoxide production at 5 uM after 1 hr by DHE dye based fluorescence microscopy; format: functional, cell-based; in short: as §2
HL-60 [21] = experiment: Cytotoxicity against BSO pretreated human HL60 cells assessed as cell viability at 1 uM treated 6 hrs after BSO addition measured after 48 hrs by trypan blue exclusion assay; format: functional, cell-based
In short: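 HL-60 cells were pretreated 6 h with L-buthionine-sulfoximine (10 µM), then exposed to 1.5, 3.0 or 1.0 µM compound for 48 h. Viable cells were counted by trypan blue staining and expressed as percentage of all cells.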

HL-60 [22] = experiment: Decrease in intracellular glutathione level in human HL60 cells at 1 uM after 2 to 24 hrs by spectrophotometric analysis; format: functional, cell-based
[23] = Binding affinity to NAC assessed as second order rate constant at 1 mM at pH 6 after 10 mins by UV-visible spectrophotometry
In short: (§3)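 Reaction with N-acetyl-L-cysteine was run in 100 mM Tris/HCl containing 50% DMSO at 25 °C, with final 2c at 20 µM and NAC at 1 mM. pH was 6.0, 6.5 or 7.0. Spectral change was monitored by UV–vis, with the mixture held 10 min. Second-order rate constants k2 (M⁻¹ s⁻¹) are reported.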

[24] = Binding affinity to NAC assessed as second order rate constant at 1 mM at pH 6.5 after 10 mins by UV-visible spectrophotometry; in short: as §3
HL-60 [25] = experiment: Drug uptake in human HL60 cells at 10 uM after 10 to 60 mins by RP-HPLC analysis; format: ADME, cell-based; settings: hl-60, 10 µM
In short: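 HL-60 cells (2 × 10⁶/mL) were exposed to 10 µM for 10 or 60 min, washed twice in PBS and extracted with methanol (1 h, 4 °C). Extract was centrifuged at 6700 × g and injected (20 µL) onto a C18 RP-HPLC column. Mobile phase was methanol/50 mM ammonium formate 80:20, pH 4.5, at 0.5 mL/min and 25 °C, with detection at 370 nm.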

[26] = Binding affinity to NAC assessed as second order rate constant at 1 mM at pH 7 after 10 mins by UV-visible spectrophotometry; in short: as §3
A2780 [27] = experiment: Drug uptake in human A2780 cells at 5 uM after 4 hrs by Hoechst staining based fluorescence microscopy; format: ADME, cell-based; settings: a2780, 4 h
HL-60 [28] = experiment: Drug uptake in human HL60 cells at 5 uM after 4 hrs by Hoechst staining based fluorescence microscopy; format: ADME, cell-based; settings: hl-60, 4 h
In short: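 HL-60 cells were exposed to 5 µM for 4 h at 37 °C, 5% CO₂, then washed in PBS. Intrinsic blue fluorescence was viewed by optical and fluorescence microscopy. Untreated control cells were stained with Hoechst 33342 (10 µM, 10 min).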

NIH3T3 = experiment: Cytotoxicity against mouse NIH/3T3 cells after 72 hrs by MTT assay; format: cell-based; settings: NIH3T3, 72 h
A2780 [29] = experiment: Cytotoxicity against human A2780 cells after 72 hrs by MTT assay; format: functional, cell-based; settings: A2780, 72 h
In short: (§4)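 HL-60, L1210 and A2780 cells were grown in RPMI 1640 with 10% FBS, penicillin and streptomycin at 37 °C, 5% CO₂; HL-60 and A2780 medium also had 2 mM glutamine. Cells were exposed to 0–30 µM for 48 or 72 h. Viability was read by MTT microculture tetrazolium assay and IC50 was determined.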

HL-60 [30] = experiment: Cytotoxicity against human HL60 cells after 48 hrs using trypan blue exclusion staining by DCC method; format: functional, cell-based; settings: HL-60, 48 h; in short: as §1
A2780 [31] = experiment: Cytotoxicity against human A2780 cells after 48 hrs by MTT assay; format: functional, cell-based; settings: A2780, 48 h; in short: as §4
L1210 [32] = experiment: Cytotoxicity against mouse L1210 cells after 72 hrs by MTT assay; format: functional, cell-based; settings: L1210, 72 h; in short: as §4
L1210 [33] = experiment: Cytotoxicity against mouse L1210 cells after 48 hrs by MTT assay; format: functional, cell-based; settings: L1210, 48 h; in short: as §4
HL-60 [34] = experiment: Cytotoxicity against human HL60 cells after 48 hrs by MTT assay; format: functional, cell-based; settings: HL-60, 48 h; in short: as §4
HL-60 [35] = experiment: Cytotoxicity against human HL60 cells after 72 hrs by MTT assay; format: functional, cell-based; settings: HL-60, 72 h; in short: as §4
Nucleic Acid [36] = experiment: Ratio of acridine orange K to compound K for calf thymus DNA by spectrofluorimetry based McGhee von Hippel method; format: nucleic-acid assay; settings: Bos taurus
Nucleic Acid [37] = experiment: Ratio of daunomycin K to compound K for calf thymus DNA by spectrofluorimetry based McGhee von Hippel method; format: nucleic-acid assay; settings: Bos taurus
Nucleic Acid [38] = experiment: Ratio of proflavine K to compound K for calf thymus DNA by spectrofluorimetry based McGhee von Hippel method; format: nucleic-acid assay; settings: Bos taurus
Nucleic Acid [39] = experiment: Binding affinity to calf thymus DNA assessed as intercalation at 26.7 uM by fluorometric titration analysis; format: nucleic-acid assay; settings: Bos taurus
In short: (§5)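 Fluorescence titration used compound at 26.7 µM in 0.01 M Tris buffer (pH 7.4, 24 °C). ctDNA was added stepwise from 0 to 32 µM bp at 2 µM intervals until spectra stopped changing. Excitation was 384 nm and emission was read at 410–470 nm. Binding constant K was derived by the McGhee–von Hippel method from Scatchard plot data.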

Nucleic Acid [40] = experiment: Binding affinity to calf thymus DNA assessed as binding constant by spectrofluorimetry based McGhee von Hippel method; format: nucleic-acid assay; settings: Bos taurus; in short: as §5
Nucleic Acid [41] = experiment: Binding affinity to calf thymus DNA assessed as melting temperature at 5 uM at pH 7.1 by thermal denaturation assay; format: nucleic-acid assay; settings: Bos taurus
Nucleic Acid [42] = experiment: Binding affinity to calf thymus DNA assessed as hypochromicity at 25 uM by UV-visible spectrophotometry; format: nucleic-acid assay; settings: Bos taurus
In short: (§6)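 Absorption spectra were taken in 0.01 M Tris buffer, pH 7.4. Compounds were diluted from DMSO stock to a final 25 µM. Sonicated calf thymus DNA in TE buffer was added at 0–30 µM bp, with concentration set by A260. Shift of λmax (free vs bound) and % hypochromicity were recorded.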

Nucleic Acid [43] = experiment: Binding affinity to calf thymus DNA assessed as bathochromic shift at 25 uM by UV-visible spectrophotometry; format: nucleic-acid assay; settings: Bos taurus; in short: as §6

Compound COC(=O)/C=C1\S/C(=N\c2c3ccccc3nc3ccccc23)N(c2ccc(Br)cc2)C1=O has an Activity (HL-60 [1]) of 0.03%, an Activity (HL-60 [2]) of 0.01% and an IC50 (HL-60 [3]) of 0.9 µM. For the same compound, the Activity (HL-60 [4]) was 62.62%, the Activity (HL-60 [5]) was 19.57% and the viability at 4 µM (HL-60 [6]) was 17.8%. It also gave an Activity (HL-60 [7]) of 22.87%, an Activity (HL-60 [8]) of 68.64% and a viability at 2 µM (HL-60 [9]) of 8.46%. The Activity (HL-60 [10]) was “Active”, the Activity (HL-60 [11]) was 25.85% and the Activity (HL-60 [12]) was 21.7%. For the same compound, the Activity (HL-60 [13]) was 11.99%, the Activity (HL-60 [14]) was 38.4% and the Activity (HL-60 [15]) was 5.08%. It also gave an Activity (HL-60 [16]) of 10.56%, an Activity (HL-60 [17]) of 82.93% and an Activity (HL-60 [18]) of 51.04%. For the same compound, the Activity (HL-60 [19]) was “Active”, the Activity (HL-60 [20]) was “Active” and the Activity (HL-60 [21]) was “Active”. For the same compound, the Activity (HL-60 [22]) was “Active”, the Activity [23] was 2 M⁻¹ s⁻¹ and the Activity [24] was 3.8 M⁻¹ s⁻¹. For the same compound, the Drug uptake (HL-60 [25]) was “Active”, the Activity [26] was 9.9 M⁻¹ s⁻¹ and the Drug uptake (A2780 [27]) was “Active”. For the same compound, the Drug uptake (HL-60 [28]) was “Active”, the IC50 (NIH3T3) was 3.5 µM and the IC50 (A2780 [29]) was 7.7 µM. It also gave an IC50 (HL-60 [30]) of 1.6 µM, an IC50 (A2780 [31]) of 12.5 µM and an IC50 (L1210 [32]) of 3.1 µM. For the same compound, the IC50 (L1210 [33]) was 1.7 µM, the IC50 (HL-60 [34]) was 1.4 µM and the IC50 (HL-60 [35]) was 1.3 µM. The Ratio (Nucleic Acid [36]) was 10, the Ratio (Nucleic Acid [37]) was 10 and the Ratio (Nucleic Acid [38]) was 10. The Activity (Nucleic Acid [39]) was “Active”, the K (Nucleic Acid [40]) was 5.89 ×10⁶ /M and the Tm (Nucleic Acid [41]) was 81 °C. For the same compound, the Activity (Nucleic Acid [42]) was 24.2% and the Activity (Nucleic Acid [43]) was “Active”.

Reference: ChEMBL document CHEMBL2203053, “DNA binding acridine-thiazolidinone agents affecting intracellular glutathione” (Bioorg Med Chem, 2012)
